In the library only some 1.3% were active in any assay of this set; here they are far more common.
LANA DNA inh – inhibitors of KSHV LANA C-terminal domain DNA binding; MBP-C-LANA/FAM-LBS DNA binding, fluorescence polarization; actives 0.078% (n = 340,000); AID 504423; inhibition, % at 9 µM;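 active = highest replicate inhibition at or above 60% at 9 µM, even if other replicates fall short; inactive = all replicates below 60% inhibition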
GRK2 inh – human GRK2 inhibition via aptamer displacement. inhibition of aptamer binding, % at 10 µM. actives 0.59% (n = 330,000). bead flow cytometry, FAM-aptamer displacement from GRK2. P25098;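 active = inhibition of aptamer binding above 40%, roughly 3 SD of noise, on plates passing a quality check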;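 also: median bead fluorescence of bound FAM aptamer so fluorescent compounds give negative values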
Target sequence (P25098 whole entry, looked up): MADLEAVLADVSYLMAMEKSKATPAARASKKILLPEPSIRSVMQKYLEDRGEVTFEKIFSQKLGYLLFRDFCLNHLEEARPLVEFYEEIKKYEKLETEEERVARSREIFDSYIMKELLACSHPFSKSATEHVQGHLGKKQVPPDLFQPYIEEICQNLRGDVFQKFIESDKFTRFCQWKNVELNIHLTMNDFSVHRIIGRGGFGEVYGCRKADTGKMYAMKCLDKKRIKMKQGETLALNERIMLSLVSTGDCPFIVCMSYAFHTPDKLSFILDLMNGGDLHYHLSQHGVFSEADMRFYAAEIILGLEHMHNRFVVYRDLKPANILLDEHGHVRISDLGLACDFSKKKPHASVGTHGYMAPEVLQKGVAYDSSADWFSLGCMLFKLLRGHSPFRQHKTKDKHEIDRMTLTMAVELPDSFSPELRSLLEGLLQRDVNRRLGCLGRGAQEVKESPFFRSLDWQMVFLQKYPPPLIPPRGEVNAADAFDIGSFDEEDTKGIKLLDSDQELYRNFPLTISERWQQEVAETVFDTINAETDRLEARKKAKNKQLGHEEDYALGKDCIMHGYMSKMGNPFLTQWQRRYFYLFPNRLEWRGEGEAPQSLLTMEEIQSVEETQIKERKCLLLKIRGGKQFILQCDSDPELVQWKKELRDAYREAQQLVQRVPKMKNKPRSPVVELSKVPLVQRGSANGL
MEX-5 binding – C. elegans MEX-5 TCR-2 RNA binding activity; MEX-5/FITC-TCR2 RNA binding, fluorescence polarization; stronger effect = lower value; activity score (negative = inhibition of binding), % at 10 µM; actives 0.38% (n = 300,000);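 active = inhibition past about -25% in most replicates, and total fluorescence under double the plate's negative control median, limit read from the data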
Keap1-Nrf2 PPI – disrupts human Keap1 binding to Nrf2 peptide; Q14145; AID 504523; Keap1 Kelch-Nrf2 peptide fluorescence polarization, 1536-well; inhibition, % at 9.4 µM; actives 0.15% (n = 340,000); in the data active = inhibition above about 12%;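 also: human Keap1 Kelch domain with fluorescein labeled Nrf2 9mer peptide probe; higher means more block of Keap1 binding to Nrf2 peptide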
T cell modulator – modulates CD8 T cell binding to vesicles. AID 2052. 2C CD8+ T cell-vesicle binding, flow cytometry; stronger effect = lower value. response (vesicle binding), % at 7 µM. actives 0.068% (n = 330,000);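 active = response, share of CD8 T cells binding vesicles, and their 90th percentile fluorescence all below set limits, cut at about 80% in these data, passing the limit was not always enough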;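 also: values below 100% mean blocked vesicle binding to the CD8+ T cells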
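material = purified 2C TCR transgenic mouse naive CD8+ T cells | controls = Unloaded micro-vesicles (low), QL9 vesicles with 0.7% DMSO (high) | detection = cytometric PE anti-B7-1 and Alexa647 anti-CD8 signals after 1% paraformaldehyde fixation | incubation = binding step 1.5 h, 37 °C, antibody labelling 20 min, ice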
EBV gp42 inh – EBV gp42 inhibition | Fluorescence polarization binding assay, mP read-out | inhibition, % (tested at 21.74 µM) | actives 0.42% (n = 220,000) | AID 1085; in the data active = inhibition above about 50%
GRK2 CP1 – human GRK2 inhibition confirmation, cherry pick 1; shares compounds with GRK2 inh; bead-bound GRK2, FAM-aptamer displacement, flow cytometry; aptamer displacement, % at 10 µM; actives 4% (n = 2,000); AID 504451;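 active = aptamer displacement above 40%, near three times the noise of non-fluorescent compounds, on plates passing quality checks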;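 also: negative values mostly reflect intrinsic compound fluorescence rather than true enhancement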
Aptamer quench 1 – counter-screen for GRK2 aptamer inhibitors: fluorescent aptamer quenchers; 110 tested, under 10 active; fluorescence change (kMESF span), kMESF (concentration not given with the values); Fluorescent RNA aptamer beads, quenching, flow cytometry; stronger effect = higher value; shares compounds with GRK2 inh;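 active = compounds whose bead fluorescence drops by more than 37 kMESF across the dose range, marking them as dye quenchers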
Aptamer quench SP – counter-screen for GRK2 aptamer inhibitors: fluorescent aptamer quenchers; shares compounds with GRK2 inh; AID 504580; 2,000 tested, under 10 active; fluorescence response (% of DMSO), % at 10 µM; Carboxyfluorescein RNA aptamer on beads, flow cytometry quenching; stronger effect = lower value;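 active = compounds that quench the bead-bound fluorescent RNA probe, cutting fluorescence to under half of the solvent control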;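 also: counterscreen run without GRK2 so only probe quenching by compound is measured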
GRK2 confirm 2 – human GRK2 inhibition confirmation, cherry pick 2; AID 504782; inhibition of aptamer binding, % at 10 µM; shares compounds with GRK2 inh; 360 tested, under 10 active; bead-bound GRK2, FAM-aptamer displacement, flow cytometry;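 active = inhibition of aptamer binding above 40%, about triple the noise seen with nonglowing compounds, on plates passing quality control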;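 also: negative values mostly come from compounds that fluoresce themselves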
FAM quench SP – quenches fluorescent RNA aptamer, GRK2 hit artifact | 360 tested, under 10 active | fluorescence response vs DMSO, % at 10 µM | carboxyfluorescein RNA aptamer beads, flow cytometry quenching; stronger effect = lower value | AID 588494 | shares compounds with GRK2 inh;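 active = response vs DMSO under 50%, meaning signal dropped by over half, treated as fluorescence quencher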;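 also: labelled aptamer on streptavidin beads without GRK2 as a quench counter-screen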
FAM quench PS1 – quenches fluorescent RNA aptamer, GRK2 hit artifact. shares compounds with GRK2 inh. Bead-bound FAM RNA aptamer fluorescence quenching, flow cytometry; stronger effect = lower value. fluorescence ratio to DMSO, % at 11.1 µM. 35 tested, under 10 active. AID 588496;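 active = compounds that dim the fluorescent label, raw bead signal shifting by over 33 units between lowest and highest dose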
Each line names hits and unclear results; the compound was inactive in the other large screens (follow-up assays come after a bar, where shown).

COc1ccccc1CNc1ccc(CNc2ncn[nH]2)cc1	GRK2 inh 52.0 | GRK2 CP1 inactive | Aptamer quench SP inactive
Cc1oc(-c2ccc(Cl)cc2)nc1CN1CCCC(C(=O)NCc2ccccn2)C1 (stereo unspecified)	none | GRK2 CP1 inactive | Aptamer quench SP inactive
C/C(=N/NS(=O)(=O)c1ccc(Cl)cc1)c1cccc(NC(=O)c2ccncc2)c1	none (no result: EBV gp42 inh)
COc1ccc(Br)c2oc(SC)cc(=O)c12	none
CCNC(=S)N/N=C1\C(=O)c2cccc3cccc1c23	none
COc1cc2c(cc1Cl)C(=O)C(F)(c1ccccc1)C(=O)N2 (stereo unspecified)	none
CS(=O)(=O)N(CC(=O)N1CCCCC1)Cc1ccccc1	none (no result: EBV gp42 inh)
CC(C)[C@H](NC(=O)OCc1ccccc1)C(=O)OCC(=O)N1CCN(c2ccc(F)cc2)CC1	none (no result: MEX-5 binding, EBV gp42 inh)
Cc1cc(C)c(NC(=O)Cn2nnc(C(=O)NCc3ccco3)c2N)c(C)c1	none
Cc1oc(-c2cccc(Cl)c2)nc1CN1CCCC(C(=O)NCc2ccco2)C1 (stereo unspecified)	none | GRK2 CP1 inactive | Aptamer quench SP inactive
O=C(O)Cc1ccc(-n2cccc2)cc1	GRK2 inh 99.0 | GRK2 CP1 99.0 | Aptamer quench 1 inactive | Aptamer quench SP inactive | FAM quench PS1 inactive
COc1cc(C(=O)NC(c2ccccc2)c2ccccc2)cc(OC)c1C	MEX-5 binding -47 (no result: EBV gp42 inh)
Nc1cccc(C(=O)OCC(=O)Nc2cccc3c2C(=O)c2ccccc2C3=O)c1	EBV gp42 inh 92.5
O=C(CSc1nc(-c2ccccc2)nc2ccccc12)Nc1cccc(C(=O)O)c1	none
O=c1[nH]n(-c2ccc(F)cc2)c2ncccc12	GRK2 inh 53 | GRK2 CP1 inactive | Aptamer quench SP inactive
COc1ccccc1N1CCN(/N=C/c2ccc(Cl)c([N+](=O)[O-])c2)CC1	GRK2 inh 100 (no result: EBV gp42 inh) | GRK2 CP1 inactive | Aptamer quench SP inactive
Cc1ccc(S(=O)(=O)N(C)c2ccc(C(=O)N3CCc4ccccc4C3)cc2)cc1	GRK2 inh 57.0 | GRK2 CP1 inactive | Aptamer quench SP inactive
CCOC(=O)c1nnn(-c2nonc2N)c1-c1ccc(Br)cc1	none
COc1ccc(NC(=O)Nc2sc(=S)n(C)c2C)cc1	GRK2 inh 98.0 | GRK2 CP1 inactive | Aptamer quench SP inactive
S=C(NCC1CCCO1)NC1CC1 (stereo unspecified)	GRK2 inh 87.0 | GRK2 CP1 inactive | Aptamer quench SP inactive
Cc1oc(-c2ccc(Cl)cc2)nc1CN1CCCC(C(=O)NCCCN2CCOCC2)C1 (stereo unspecified)	none
CCN(CC(=O)Nc1c(F)cccc1F)C(=O)c1ccc2c(c1)NC(=O)C(C)S2 (stereo unspecified)	none (no result: EBV gp42 inh)
CSc1ccc(C(c2c(C(=O)O)[nH]c3ccccc23)c2c(C(=O)O)[nH]c3ccccc23)cc1	none (no result: EBV gp42 inh)
CCOC(=O)c1c(C)[nH]c(C(=O)COC(=O)COc2ccc(OC)cc2)c1C	GRK2 inh 70 | GRK2 CP1 inactive | Aptamer quench SP inactive
CCOc1ncccc1C(=O)OCC(=O)Nc1ccc(S(=O)(=O)N2CCCC2)cc1	none (no result: MEX-5 binding, EBV gp42 inh)
CC(C)CCNC(=O)C1CCN(c2nnc(-n3cccc3)s2)CC1	none
CC(=O)NC1C(=O)N(CCN2CCOCC2)c2ccc(Cl)cc21 (stereo unspecified)	GRK2 inh 98.0 (no result: EBV gp42 inh) | GRK2 CP1 inactive | Aptamer quench SP inactive
O=C(NCCc1ccc(Cl)cc1)C1CCC(CNc2c(N3CCCCC3)c(=O)c2=O)CC1 (stereo unspecified)	none
CCCCCC(=O)N1CCN(CCN=CC2=C(O)CC(c3ccc(OC)cc3)CC2=O)CC1 (stereo unspecified)	none
CC(=O)c1c(C(C)=O)c(C)n(-c2ccc(C(=O)O)cc2)c1C	none
Cc1cccc(-c2nc(CN3CCCC(C(=O)NC4CCCCC4)C3)c(C)o2)c1 (stereo unspecified)	none
O=C(O)C[C@H]1c2cc(F)ccc2S(=O)(=O)N1C1CCCC1	GRK2 inh 44.0 (no result: EBV gp42 inh) | GRK2 CP1 inactive | Aptamer quench SP inactive
COC(=O)[C@H](Cc1ccccc1)NC(=O)C1(OC(C)=O)CC(OC(C)=O)C(OC(C)=O)C(OC(C)=O)C1 (stereo partly specified)	GRK2 inh 63 (no result: EBV gp42 inh) | GRK2 CP1 inactive | Aptamer quench SP inactive
O=c1[nH]c(/C=C\c2cccc(O)c2)nc(O)c1[N+](=O)[O-]	none (no result: EBV gp42 inh)
O=c1c(=Nc2ccccc2O)c(=O)c2ccccc12	GRK2 inh 70.0 | GRK2 CP1 inactive | Aptamer quench SP inactive
CC(C)=CCc1c(O)ccc2c1OC(c1ccc(O)c(O)c1)CC2=O (stereo unspecified)	none
Cc1ccc2nc(-c3ccccc3)oc(=O)c2c1	none (no result: EBV gp42 inh)
Cc1ccc(CSc2nc3ccncc3[nH]2)cc1	GRK2 inh 78 | GRK2 CP1 inactive | Aptamer quench SP inactive
Cc1nc2ccccc2c(=O)n1NC(=O)c1ccccc1F	none (no result: EBV gp42 inh)
CNc1snc(C)c1C(=O)OCC(=O)c1ccc(Cl)cc1	GRK2 inh 51.0 (no result: MEX-5 binding, EBV gp42 inh) | GRK2 CP1 inactive | Aptamer quench SP inactive
COc1ccccc1OCCNC(=O)C(CCSC)NC(=O)c1ccccc1Cl (stereo unspecified)	none (no result: EBV gp42 inh)
Cc1ccccc1OCC(=O)N/N=C/c1ccncc1	none
Cc1ccc(/C=C2\SC(N3CCCC3)=NC2=O)cc1	none (no result: LANA DNA inh, Keap1-Nrf2 PPI)
COc1ccc(N/C=C\C(=O)c2ccc3c(c2)OCO3)cc1	none
Nc1c(C(=O)NCCc2ccccc2)nnn1Cc1ccc(Br)cc1F	GRK2 inh 50 | GRK2 CP1 inactive | Aptamer quench SP inactive

Source: PubChem BioAssay
